Measured values reported in ChEMBL document CHEMBL2086304, “Synthesis and in vitro antimycobacterial and isocitrate lyase inhibition properties of novel 2-methoxy-2'-hydroxybenzanilides, their thioxo analogues and benzoxazoles” (Eur J Med Chem, 2012).
≈ marks a conversion by molar mass, not a printed value.

Assays:
Mycobacterium avium [1] = test: Antimycobacterial activity against isoniazid resistance Mycobacterium avium 330/88 after 14 days by micromethod; type: functional; conditions: 330/88, 336 h
Outline: (§1)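 Inocula: M. tuberculosis My 331/88 at 10^-3 dilution, M. avium My 330/88 at 10^-5, M. kansasii My 235/80 and clinical isolate 6509/96 at 10^-4. Compounds added in DMSO at 1000 down to 0.5 (twofold series). Read at 14 and 21 days, plus 7 days for M. kansasii. MIC taken as lowest concentration inhibiting growth.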

[2] = system: Mycobacterium tuberculosis; test: Antimycobacterial activity against Mycobacterium tuberculosis 331/88 after 14 days by micromethod; type: functional; conditions: 331/88, 336 h; outline: as §1
[3] = Selectivity index, ratio of IC50 for human HepG2 cells to MIC for Mycobacterium tuberculosis 331/88 after 14 days; type: functional
Outline: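 Cytotoxicity in Hep G2 cells (passage 12), 10,000 cells/well, in MEM with 10% FBS, 1% glutamine and 1% nonessential amino acids. Cells preincubated 24 h, 37 °C, 5% CO2. Compounds in DMSO at eight concentrations in quadruplicate, 24 h. MTS-type reagent added for 1.5 h, A490 read, IC50 taken at 50% viability. SI = this IC50 over the 14-day M. tuberculosis MIC.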

Mycobacterium kansasii [4] = test: Antimycobacterial activity against isoniazid resistance Mycobacterium kansasii 225/80 after 21 days by micromethod; type: functional; conditions: 225/80, 504 h
Mycobacterium kansasii [5] = test: Antimycobacterial activity against isoniazid resistance Mycobacterium kansasii 225/80 after 14 days by micromethod; type: functional; conditions: 225/80, 336 h
[6] = biological target: T1, Isocitrate lyase (Mycobacterium tuberculosis) (UniProt P9WKK7); test: Inhibition of Mycobacterium tuberculosis H37Rv isocitrate lyase expressed in Escherichia coli HB101 at 10 umol/L
T1 sequence (whole entry): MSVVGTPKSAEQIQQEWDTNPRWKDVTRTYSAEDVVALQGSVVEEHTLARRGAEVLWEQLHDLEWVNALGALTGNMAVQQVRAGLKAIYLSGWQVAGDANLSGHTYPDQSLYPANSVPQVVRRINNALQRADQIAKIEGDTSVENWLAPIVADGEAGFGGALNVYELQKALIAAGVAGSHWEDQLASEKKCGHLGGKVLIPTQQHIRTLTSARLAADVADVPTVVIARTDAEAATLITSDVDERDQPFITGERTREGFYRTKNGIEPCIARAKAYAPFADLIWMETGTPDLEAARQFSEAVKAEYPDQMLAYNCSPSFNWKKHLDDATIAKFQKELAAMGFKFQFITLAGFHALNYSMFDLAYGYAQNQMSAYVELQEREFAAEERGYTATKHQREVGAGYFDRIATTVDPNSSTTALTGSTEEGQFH
Outline: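 Isocitrate lyase assayed per Dixon–Kornberg in 96-well format. Buffer: 50 mmol/L KH2PO4, 4 mmol/L MgCl2, 4 mmol/L phenylhydrazine, 12 mmol/L cysteine, pH 7.0. Glyoxylate phenylhydrazone read at 324 nm. Compounds added in DMSO, with DMSO-alone inhibition subtracted.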

Mycobacterium kansasii [7] = test: Antimycobacterial activity against isoniazid resistance Mycobacterium kansasii 225/80 after 7 days by micromethod; type: functional; conditions: 225/80, 168 h
[8] = system: Mycobacterium tuberculosis; test: Antimycobacterial activity against Mycobacterium tuberculosis 331/88 after 21 days by micromethod; type: functional; conditions: 331/88, 504 h; outline: as §1
HepG2 = test: Cytotoxicity against human HepG2 cells after 24 hrs by CellTiter-96 cell viability assay; type: functional, cell-based; conditions: HepG2, 24 h
Outline: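 Hep G2 human hepatic cells (passage 12), 10,000 per well, grown 24 h at 37 °C, 5% CO2 in MEM with 1% glutamine, 10% FBS and 1% nonessential amino acids. Compounds in DMSO at eight increasing concentrations, quadruplicate, 24 h at 37 °C. Kit reagent added, 1.5 h at 37 °C, absorbance 490 nm. IC50 is the concentration reducing viability to 50% of control.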

Mycobacterium kansasii [9] = test: Antimycobacterial activity against Mycobacterium kansasii 6509/96 clinical isolate after 7 days by micromethod; type: functional; conditions: 6509/96, 168 h; outline: as §1
Mycobacterium kansasii [10] = test: Antimycobacterial activity against Mycobacterium kansasii 6509/96 clinical isolate after 14 days by micromethod; type: functional; conditions: 6509/96, 336 h; outline: as §1
Mycobacterium avium [11] = test: Antimycobacterial activity against isoniazid resistance Mycobacterium avium 330/88 after 21 days by micromethod; type: functional; conditions: 330/88, 504 h; outline: as §1
Mycobacterium kansasii [12] = test: Antimycobacterial activity against Mycobacterium kansasii 6509/96 clinical isolate after 21 days by micromethod; type: functional; conditions: 6509/96, 504 h; outline: as §1

COc1cc(Cl)ccc1C(=O)Nc1cc(Cl)c(Cl)cc1O
MIC (Mycobacterium avium [1]): > 1000 µM
MIC [2]: 500 µM (≈ 173 µg/mL)
Selectivity Index [3]: 0.02
MIC (Mycobacterium kansasii [4]): 500 µM (≈ 173 µg/mL)
MIC (Mycobacterium kansasii [5]): 500 µM (≈ 173 µg/mL)
inhibition [6]: 0%
MIC (Mycobacterium kansasii [7]): 500 µM (≈ 173 µg/mL)
MIC [8]: 500 µM (≈ 173 µg/mL)
IC50 (HepG2): 11.5 µM
MIC (Mycobacterium kansasii [9]): 250 µM (≈ 86.6 µg/mL)
MIC (Mycobacterium kansasii [10]): 250 µM (≈ 86.6 µg/mL)
MIC (Mycobacterium avium [11]): > 1000 µM
MIC (Mycobacterium kansasii [12]): 250 µM (≈ 86.6 µg/mL)

COc1cc(Cl)ccc1C(=S)Nc1ccc(Br)cc1O
MIC (Mycobacterium avium [1]): 32 µM (≈ 11.9 µg/mL)
MIC [2]: 16 µM (≈ 5.96 µg/mL)
Selectivity Index [3]: 0.24
MIC (Mycobacterium kansasii [4]): 62.5 µM (≈ 23.3 µg/mL)
MIC (Mycobacterium kansasii [5]): 32 µM (≈ 11.9 µg/mL)
inhibition [6]: 10%
MIC (Mycobacterium kansasii [7]): 16 µM (≈ 5.96 µg/mL)
MIC [8]: 32 µM (≈ 11.9 µg/mL)
IC50 (HepG2): 3.88 µM
MIC (Mycobacterium kansasii [9]): 16 µM (≈ 5.96 µg/mL)
MIC (Mycobacterium kansasii [10]): 32 µM (≈ 11.9 µg/mL)
MIC (Mycobacterium avium [11]): 32 µM (≈ 11.9 µg/mL)
MIC (Mycobacterium kansasii [12]): 32 µM (≈ 11.9 µg/mL)

COc1cc(Cl)ccc1C(=S)Nc1ccc(Cl)cc1O
MIC (Mycobacterium avium [1]): 32 µM (≈ 10.5 µg/mL)
MIC [2]: 16 µM (≈ 5.25 µg/mL)
Selectivity Index [3]: 0.32
MIC (Mycobacterium kansasii [4]): 62.5 µM (≈ 20.5 µg/mL)
MIC (Mycobacterium kansasii [5]): 32 µM (≈ 10.5 µg/mL)
inhibition [6]: 10%
MIC (Mycobacterium kansasii [7]): 16 µM (≈ 5.25 µg/mL)
MIC [8]: 32 µM (≈ 10.5 µg/mL)
IC50 (HepG2): 5.11 µM
MIC (Mycobacterium kansasii [9]): 16 µM (≈ 5.25 µg/mL)
MIC (Mycobacterium kansasii [10]): 32 µM (≈ 10.5 µg/mL)
MIC (Mycobacterium avium [11]): 32 µM (≈ 10.5 µg/mL)
MIC (Mycobacterium kansasii [12]): 32 µM (≈ 10.5 µg/mL)

COc1ccc(Cl)cc1C(=S)Nc1cc(Cl)ccc1O
MIC (Mycobacterium avium [1]): 32 µM (≈ 10.5 µg/mL)
MIC [2]: 16 µM (≈ 5.25 µg/mL)
Selectivity Index [3]: 0.54
MIC (Mycobacterium kansasii [4]): 16 µM (≈ 5.25 µg/mL)
MIC (Mycobacterium kansasii [5]): 8 µM (≈ 2.63 µg/mL)
inhibition [6]: 0%
MIC (Mycobacterium kansasii [7]): 8 µM (≈ 2.63 µg/mL)
MIC [8]: 32 µM (≈ 10.5 µg/mL)
IC50 (HepG2): 8.6 µM
MIC (Mycobacterium kansasii [9]): 16 µM (≈ 5.25 µg/mL)
MIC (Mycobacterium kansasii [10]): 32 µM (≈ 10.5 µg/mL)
MIC (Mycobacterium avium [11]): 32 µM (≈ 10.5 µg/mL)
MIC (Mycobacterium kansasii [12]): 32 µM (≈ 10.5 µg/mL)

COc1ccc(Cl)cc1C(=O)Nc1cc(C(F)(F)F)ccc1O
MIC (Mycobacterium avium [1]): 62.5 µM (≈ 21.6 µg/mL)
MIC [2]: 250 µM (≈ 86.4 µg/mL)
Selectivity Index [3]: 0.06
MIC (Mycobacterium kansasii [4]): 62.5 µM (≈ 21.6 µg/mL)
MIC (Mycobacterium kansasii [5]): 62.5 µM (≈ 21.6 µg/mL)
inhibition [6]: 0%
MIC (Mycobacterium kansasii [7]): 32 µM (≈ 11.1 µg/mL)
MIC [8]: 250 µM (≈ 86.4 µg/mL)
IC50 (HepG2): 15.4 µM
MIC (Mycobacterium kansasii [9]): 62.5 µM (≈ 21.6 µg/mL)
MIC (Mycobacterium kansasii [10]): 125 µM (≈ 43.2 µg/mL)
MIC (Mycobacterium avium [11]): 125 µM (≈ 43.2 µg/mL)
MIC (Mycobacterium kansasii [12]): 125 µM (≈ 43.2 µg/mL)

COc1cc(Cl)ccc1C(=S)Nc1cc(C(F)(F)F)ccc1O
MIC (Mycobacterium avium [1]): 32 µM (≈ 11.6 µg/mL)
MIC [2]: 32 µM (≈ 11.6 µg/mL)
Selectivity Index [3]: 0.18
MIC (Mycobacterium kansasii [4]): 125 µM (≈ 45.2 µg/mL)
MIC (Mycobacterium kansasii [5]): 62.5 µM (≈ 22.6 µg/mL)
inhibition [6]: 0%
MIC (Mycobacterium kansasii [7]): 32 µM (≈ 11.6 µg/mL)
MIC [8]: 62.5 µM (≈ 22.6 µg/mL)
IC50 (HepG2): 5.74 µM
MIC (Mycobacterium kansasii [9]): 32 µM (≈ 11.6 µg/mL)
MIC (Mycobacterium kansasii [10]): 62.5 µM (≈ 22.6 µg/mL)
MIC (Mycobacterium avium [11]): 62.5 µM (≈ 22.6 µg/mL)
MIC (Mycobacterium kansasii [12]): 125 µM (≈ 45.2 µg/mL)

COc1ccc(Cl)cc1C(=S)Nc1cc(Cl)c(Cl)cc1O
MIC (Mycobacterium avium [1]): 62.5 µM (≈ 22.7 µg/mL)
MIC [2]: 16 µM (≈ 5.8 µg/mL)
Selectivity Index [3]: 0.23
MIC (Mycobacterium kansasii [4]): 62.5 µM (≈ 22.7 µg/mL)
MIC (Mycobacterium kansasii [5]): 62.5 µM (≈ 22.7 µg/mL)
inhibition [6]: 9%
MIC (Mycobacterium kansasii [7]): 32 µM (≈ 11.6 µg/mL)
MIC [8]: 32 µM (≈ 11.6 µg/mL)
IC50 (HepG2): 3.72 µM
MIC (Mycobacterium kansasii [9]): 16 µM (≈ 5.8 µg/mL)
MIC (Mycobacterium kansasii [10]): 32 µM (≈ 11.6 µg/mL)
MIC (Mycobacterium avium [11]): 62.5 µM (≈ 22.7 µg/mL)
MIC (Mycobacterium kansasii [12]): 62.5 µM (≈ 22.7 µg/mL)

COc1ccc(Cl)cc1C(=O)Nc1ccc(C(F)(F)F)cc1O
MIC (Mycobacterium avium [1]): 62.5 µM (≈ 21.6 µg/mL)
MIC [2]: 500 µM (≈ 173 µg/mL)
Selectivity Index [3]: 0.01
MIC (Mycobacterium kansasii [4]): 250 µM (≈ 86.4 µg/mL)
MIC (Mycobacterium kansasii [5]): 250 µM (≈ 86.4 µg/mL)
inhibition [6]: 2%
MIC [8]: 500 µM (≈ 173 µg/mL)
IC50 (HepG2): 4.91 µM
MIC (Mycobacterium kansasii [9]): 250 µM (≈ 86.4 µg/mL)
MIC (Mycobacterium kansasii [10]): 250 µM (≈ 86.4 µg/mL)
MIC (Mycobacterium avium [11]): 62.5 µM (≈ 21.6 µg/mL)
MIC (Mycobacterium kansasii [12]): 250 µM (≈ 86.4 µg/mL)

COc1ccc(Cl)cc1C(=O)Nc1cc(Cl)c(Cl)cc1O
MIC (Mycobacterium avium [1]): 125 µM (≈ 43.3 µg/mL)
MIC [2]: 125 µM (≈ 43.3 µg/mL)
Selectivity Index [3]: 0.02
MIC (Mycobacterium kansasii [4]): 125 µM (≈ 43.3 µg/mL)
MIC (Mycobacterium kansasii [5]): 125 µM (≈ 43.3 µg/mL)
inhibition [6]: 7%
MIC (Mycobacterium kansasii [7]): 125 µM (≈ 43.3 µg/mL)
MIC [8]: 125 µM (≈ 43.3 µg/mL)
IC50 (HepG2): 2.98 µM
MIC (Mycobacterium kansasii [9]): 125 µM (≈ 43.3 µg/mL)
MIC (Mycobacterium kansasii [10]): 125 µM (≈ 43.3 µg/mL)
MIC (Mycobacterium avium [11]): 125 µM (≈ 43.3 µg/mL)
MIC (Mycobacterium kansasii [12]): 125 µM (≈ 43.3 µg/mL)

COc1ccc(Cl)cc1C(=O)Nc1ccc(Br)cc1O
MIC (Mycobacterium avium [1]): 500 µM (≈ 178 µg/mL)
MIC [2]: 4 µM (≈ 1.43 µg/mL)
Selectivity Index [3]: 2
MIC (Mycobacterium kansasii [4]): 500 µM (≈ 178 µg/mL)
MIC (Mycobacterium kansasii [5]): 500 µM (≈ 178 µg/mL)
inhibition [6]: 0%
MIC (Mycobacterium kansasii [7]): 500 µM (≈ 178 µg/mL)
MIC [8]: 8 µM (≈ 2.85 µg/mL)
IC50 (HepG2): 7.98 µM
MIC (Mycobacterium kansasii [9]): 250 µM (≈ 89.2 µg/mL)
MIC (Mycobacterium kansasii [10]): 250 µM (≈ 89.2 µg/mL)
MIC (Mycobacterium avium [11]): 500 µM (≈ 178 µg/mL)
MIC (Mycobacterium kansasii [12]): 250 µM (≈ 89.2 µg/mL)
